Data as given in ChEMBL document CHEMBL1131058, “Studies on quinazolines and 1,2,4-benzothiadiazine 1,1-dioxides. 8.1, 2 synthesis and pharmacological evaluation of tricyclic fused quinazolines and 1,2,4-benzothiadiazine 1,1-dioxides as potential alpha1-adrenoceptor antagonists” (J Med Chem, 1998).

Experiments:
[1] = molecular target: D(2) dopamine receptor (Homo sapiens, UniProt P14416); test: Compound is evaluated for binding affinity towards Dopamine receptor D2 using [3H]spiperone in CHO cells; format: cell-based
Chain of D(2) dopamine receptor (P14416 whole entry): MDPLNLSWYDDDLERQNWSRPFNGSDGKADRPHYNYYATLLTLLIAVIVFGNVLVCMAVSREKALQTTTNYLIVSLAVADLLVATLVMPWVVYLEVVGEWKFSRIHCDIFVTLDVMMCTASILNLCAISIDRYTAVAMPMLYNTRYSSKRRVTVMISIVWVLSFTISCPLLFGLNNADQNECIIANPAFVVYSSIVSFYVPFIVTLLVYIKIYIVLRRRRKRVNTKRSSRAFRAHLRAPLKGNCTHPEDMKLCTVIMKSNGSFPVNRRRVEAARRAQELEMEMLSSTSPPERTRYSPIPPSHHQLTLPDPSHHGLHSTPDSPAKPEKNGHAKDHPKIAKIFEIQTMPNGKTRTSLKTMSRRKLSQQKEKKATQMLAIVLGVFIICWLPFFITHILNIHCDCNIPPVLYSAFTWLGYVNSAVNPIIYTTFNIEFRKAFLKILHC
Outline: (§1)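 Contract radioligand competition binding. Sources: 5-HT1 and 5-HT1A in rat brain cortex; 5-HT2 and σ2 in rat brain; σ in guinea pig brain; D2, rhD2 and rhD3 in CHO cells with [³H]spiperone; H1 in guinea pig lung with [³H]pyrilamine. Inhibition constants reported; no constant given where inhibition at 10 µM was below 50%.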

[2] = molecular target: Sigma 2 receptor; test: Binding affinity towards Sigma 2 receptor using [3H]ifenprodil in rat brain at 10 uM; format: tissue-based
Outline: (§2)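 Single-concentration screen at 10 µM in contract radioligand binding assays. Records whether inhibition of specific radioligand binding stayed below 50%.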

[3] = molecular target: T1, Serotonin 1 (5-HT1) receptor (Rattus norvegicus, UniProt P28564+P30940+P19327+P28565); test: Compound is evaluated for binding affinity towards 5-hydroxytryptamine 1 receptor using [3H]5-HT in rat brain cortex at 10 uM; format: tissue-based; outline: as §2
[4] = molecular target: Alpha-2A adrenergic receptor (Homo sapiens) (UniProt P08913); test: Compound is evaluated for binding affinity towards Alpha-2A adrenergic receptor using [3H]MK912 at 10 uM
Chain of Alpha-2A adrenergic receptor (Homo sapiens) (P08913 whole entry): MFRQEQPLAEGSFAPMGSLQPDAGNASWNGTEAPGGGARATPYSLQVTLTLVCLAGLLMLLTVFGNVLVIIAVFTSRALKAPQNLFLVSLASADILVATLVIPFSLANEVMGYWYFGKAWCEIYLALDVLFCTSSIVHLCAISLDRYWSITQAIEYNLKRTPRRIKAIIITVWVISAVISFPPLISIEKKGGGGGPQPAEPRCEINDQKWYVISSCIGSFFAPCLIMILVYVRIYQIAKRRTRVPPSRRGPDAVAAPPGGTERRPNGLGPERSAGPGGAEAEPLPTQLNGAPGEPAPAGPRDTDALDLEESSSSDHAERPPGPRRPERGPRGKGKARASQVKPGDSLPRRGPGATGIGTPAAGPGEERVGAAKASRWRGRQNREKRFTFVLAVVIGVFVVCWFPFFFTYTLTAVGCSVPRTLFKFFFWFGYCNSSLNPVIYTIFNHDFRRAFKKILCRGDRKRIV

[5] = molecular target: Histamine H1 receptor (Cavia porcellus, UniProt P31389); test: Compound is evaluated for binding affinity towards Histamine H1 receptor using [3H]pyrilamine in guinea pig lung; format: tissue-based; outline: as §1
Chain of Histamine H1 receptor (P31389 whole entry): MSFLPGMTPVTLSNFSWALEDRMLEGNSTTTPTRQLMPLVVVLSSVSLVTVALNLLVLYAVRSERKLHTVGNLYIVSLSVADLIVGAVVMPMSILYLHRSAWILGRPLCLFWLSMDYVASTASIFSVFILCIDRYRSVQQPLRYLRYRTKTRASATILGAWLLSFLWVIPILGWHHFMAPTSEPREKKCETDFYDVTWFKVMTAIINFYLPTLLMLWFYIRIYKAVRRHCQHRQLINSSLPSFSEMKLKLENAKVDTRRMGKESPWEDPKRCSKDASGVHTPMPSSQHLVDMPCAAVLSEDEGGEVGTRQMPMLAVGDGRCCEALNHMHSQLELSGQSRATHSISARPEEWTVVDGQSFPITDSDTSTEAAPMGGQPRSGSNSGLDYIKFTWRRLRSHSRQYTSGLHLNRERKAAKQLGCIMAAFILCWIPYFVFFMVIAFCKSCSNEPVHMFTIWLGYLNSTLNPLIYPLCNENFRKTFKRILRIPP

[6] = molecular target: T1, Serotonin 1 (5-HT1) receptor; test: Compound is evaluated for binding affinity towards 5-hydroxytryptamine 1 receptor using [3H]5-HT in rat brain cortex; format: tissue-based; outline: as §1
[7] = molecular target: Sodium channel alpha subunits; brain (Types I, II, III) (Rattus norvegicus) (UniProt P04775+P04774+P08104); test: Displacement of [3H]batrachotoxin from rat brain sodium channel at 10 uM; format: tissue-based
Outline: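 Radioligand competition binding was done by an outside contract lab (Pan Lab). Inhibition constants (Ki) were derived from displacement of the stated tritiated ligand. Each compound was tested at 10 µM. Where inhibition at that concentration stayed below 50%, no Ki was reported.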

[8] = molecular target: D(3) dopamine receptor (Homo sapiens, UniProt P35462); test: Compound is evaluated for binding affinity towards recombinant human Dopamine receptor D3 using [3H]spiperone in CHO cells; format: cell-based; outline: as §1
Chain of D(3) dopamine receptor (P35462 whole entry): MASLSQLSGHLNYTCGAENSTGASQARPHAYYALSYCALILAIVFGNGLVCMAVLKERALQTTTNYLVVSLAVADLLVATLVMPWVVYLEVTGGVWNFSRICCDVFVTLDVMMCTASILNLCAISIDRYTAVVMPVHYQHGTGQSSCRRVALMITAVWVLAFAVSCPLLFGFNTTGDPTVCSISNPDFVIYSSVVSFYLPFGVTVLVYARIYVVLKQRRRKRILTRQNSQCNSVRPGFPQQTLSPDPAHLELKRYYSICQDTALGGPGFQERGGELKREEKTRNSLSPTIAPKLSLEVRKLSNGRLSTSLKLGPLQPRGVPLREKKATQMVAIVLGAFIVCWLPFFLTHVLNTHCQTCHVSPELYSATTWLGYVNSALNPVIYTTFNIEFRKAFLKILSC

[9] = molecular target: T2, Adrenergic receptor alpha-1 (Rattus norvegicus, UniProt P15823+P23944+P43140); test: Compound is evaluated for binding affinity towards Alpha-1 adrenergic receptor in rat brain cortex membrane; format: cell membranes
T2 sequence (P15823 whole entry): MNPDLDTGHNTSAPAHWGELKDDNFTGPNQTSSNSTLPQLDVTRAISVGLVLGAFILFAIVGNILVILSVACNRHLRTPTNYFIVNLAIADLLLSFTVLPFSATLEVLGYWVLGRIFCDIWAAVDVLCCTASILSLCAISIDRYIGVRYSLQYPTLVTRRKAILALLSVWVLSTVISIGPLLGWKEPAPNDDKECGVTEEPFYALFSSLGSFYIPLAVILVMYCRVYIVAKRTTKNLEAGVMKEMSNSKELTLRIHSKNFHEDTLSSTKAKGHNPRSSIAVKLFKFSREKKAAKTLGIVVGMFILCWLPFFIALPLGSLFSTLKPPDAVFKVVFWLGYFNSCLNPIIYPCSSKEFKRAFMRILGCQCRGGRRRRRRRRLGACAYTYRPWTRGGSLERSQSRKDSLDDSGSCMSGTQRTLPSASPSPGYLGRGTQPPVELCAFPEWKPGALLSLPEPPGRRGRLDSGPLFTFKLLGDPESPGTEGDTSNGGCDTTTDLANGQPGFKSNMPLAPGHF
T2 sequence (P23944 whole entry): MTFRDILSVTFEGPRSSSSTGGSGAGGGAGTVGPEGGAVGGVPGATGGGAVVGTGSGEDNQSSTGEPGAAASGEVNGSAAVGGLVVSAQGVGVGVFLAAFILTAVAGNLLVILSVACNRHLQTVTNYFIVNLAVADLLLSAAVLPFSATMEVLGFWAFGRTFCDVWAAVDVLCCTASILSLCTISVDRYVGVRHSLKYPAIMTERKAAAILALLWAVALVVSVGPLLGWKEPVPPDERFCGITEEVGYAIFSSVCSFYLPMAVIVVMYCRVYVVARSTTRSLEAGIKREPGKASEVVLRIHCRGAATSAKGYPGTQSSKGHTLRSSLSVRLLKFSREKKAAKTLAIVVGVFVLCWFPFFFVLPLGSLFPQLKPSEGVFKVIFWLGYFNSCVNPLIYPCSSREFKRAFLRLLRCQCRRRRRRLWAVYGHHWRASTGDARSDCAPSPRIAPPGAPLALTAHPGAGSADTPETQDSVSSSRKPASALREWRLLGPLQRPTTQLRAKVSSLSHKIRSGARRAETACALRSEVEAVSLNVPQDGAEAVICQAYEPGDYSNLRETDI
T2 sequence (P43140 whole entry): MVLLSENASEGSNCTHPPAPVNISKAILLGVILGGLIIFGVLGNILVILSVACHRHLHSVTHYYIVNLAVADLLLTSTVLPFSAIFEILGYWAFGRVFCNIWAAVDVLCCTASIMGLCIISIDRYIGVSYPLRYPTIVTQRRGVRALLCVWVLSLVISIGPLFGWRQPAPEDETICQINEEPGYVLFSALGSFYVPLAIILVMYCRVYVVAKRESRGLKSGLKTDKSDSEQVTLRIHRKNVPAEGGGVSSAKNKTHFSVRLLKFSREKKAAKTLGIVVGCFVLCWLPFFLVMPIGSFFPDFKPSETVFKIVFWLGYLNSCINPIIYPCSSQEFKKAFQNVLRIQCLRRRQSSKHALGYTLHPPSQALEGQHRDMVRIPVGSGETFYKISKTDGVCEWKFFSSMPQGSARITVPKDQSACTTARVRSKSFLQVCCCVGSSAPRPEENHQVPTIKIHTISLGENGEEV
Outline: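 Triplicate competition binding against 0.2-0.25 nM [³H]prazosin in Tris buffer pH 7.4, 30 min at room temperature. Competitor range 0.1-200 nM. Nonspecific binding defined with 10 µM phentolamine. Reaction stopped by GF/B filtration with two cold Tris washes. Membrane protein 300-400 µg per assay. Ki calculated from the data; mean ± SEM of 3-6 experiments.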

Structure (SMILES): COc1ccccc1N1CCN(CC2CN=C3c4ccccc4N=C(SC)N32)CC1 (centres undefined)
- Ki [1]: 449 nM
- Inhibition [2]: < 50%
- Ki [3]: 1839 nM

Structure (SMILES): COc1ccccc1N1CCN(C[C@@H]2CN=C3c4ccccc4NC(=O)N32)CC1
- inhibition [4]: < 50%

Structure (SMILES): COc1ccccc1N1CCN(CC2CN3C(=O)Nc4ccccc4C3=N2)CC1 (centres undefined)
- Ki [5]: 961 nM
- Ki [6]: 2500 nM
- inhibition [7]: < 50%
- Ki [8]: 2200 nM

Structure (SMILES): Oc1nc2ccccc2c2ncc(CN3CCN(c4ccccc4Cl)CC3)n12
- Ki [9]: 7.12 nM
